From ChEMBL document CHEMBL1909502, “Design and synthesis of 2-(1, 3-dioxoisoindolin-2-yl)-N-(4-oxo-2-substitutedthiazolidin-3-yl) acetamide derivatives as potential anticonvulsant agents” (Eur J Med Chem, 2011)
Active and inactive are the calls of the source. No cut-off for these calls is given here.

How the values were obtained:
[1] = test system: Mus musculus; experiment: Anticonvulsant activity in Swiss albino CF1 mouse assessed as protection against subcutaneous pentylenetetrazole-induced seizures at 30 to 300 mg/kg, ip after 4 hrs postdose; assay type: functional, organism-based
In short: (§1)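 Male Swiss albino CF-1 mice, 20–30 g. Compounds were suspended in 0.5% methyl cellulose and given i.p. at 0.01 mL/g, at 30, 100 and 300 mg/kg. MES and sc PTZ seizure tests followed reported procedures at 0.5 h and 4 h post-dose. The value is the minimal dose protecting 50% or more of the animals.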

[2] = test system: Mus musculus; experiment: Anticonvulsant activity in Swiss albino CF1 mouse assessed as protection against subcutaneous pentylenetetrazole-induced seizures at 30 to 300 mg/kg, ip after 0.5 hrs postdose; assay type: functional, organism-based; in short: as §1
[3] = Octanol-phosphate buffer partition coefficient, log P of the compound at 5 mg after 24 hrs by UV spectroscopic analysis; assay type: physicochemical
In short: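 Octanol/phosphate buffer partition at room temperature. 5 mg of drug was added to 10 mL octanol plus 10 mL buffer and shaken mechanically for 24 h. The mixture was left to equilibrate for 6 h, and the phases were separated and membrane-filtered. Drug in the aqueous phase was quantified by UV spectroscopy.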

[4] = test system: Mus musculus; experiment: Neurotoxicity in Swiss albino CF1 mouse assessed as decrease in locomotor activity at 30 mg/kg, ip after 4 hrs postdose; assay type: toxicity, organism-based; set-up: dose 30 mg/kg, route intraperitoneal; scale not given: the % may be the effect or the level left; details: in vivo
In short: (§2)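 Compounds in 30% PEG 200 were given i.p. at 30 mg/kg to male Swiss albino CF-1 mice. Locomotor activity was scored digitally in an actophotometer for 10 min, 24 h before dosing and again 0.5 h and 4 h after. The value is the % decrease against the pre-treatment score, as mean ± SEM, with Student's t test at p < 0.05.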

[5] = test system: Mus musculus; experiment: Neurotoxicity in Swiss albino CF1 mouse assessed as decrease in locomotor activity at 30 mg/kg, ip after 0.5 hrs postdose; assay type: toxicity, organism-based; set-up: dose 30 mg/kg, route intraperitoneal; scale not given: the % may be the effect or the level left; details: in vivo; in short: as §2
[6] = test system: Mus musculus; experiment: Neurotoxicity in ip dosed Swiss albino CF1 mouse assessed as minimum dose required to produce minimal motor deficit after 4 hrs by rotarod test; assay type: toxicity, organism-based; details: in vivo
In short: (§3)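 Mice (male Swiss albino CF-1, groups of 5) were trained on an accelerating rotarod at 10 rpm with a 3.2 cm rod and had to stay on for two consecutive 90 s trials. Trained animals then received 30, 100 or 300 mg/kg i.p. Deficit was inability to stay on the rod for at least 1 min in each of three trials, checked at 0.5 h and 4 h. The value is the minimal dose giving deficit in 50% or more of the animals.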

[7] = test system: Mus musculus; experiment: Neurotoxicity in ip dosed Swiss albino CF1 mouse assessed as minimum dose required to produce minimal motor deficit after 0.5 hrs by rotarod test; assay type: toxicity, organism-based; details: in vivo; in short: as §3
[8] = test system: Mus musculus; experiment: Anticonvulsant activity in ip dosed Swiss albino CF1 mouse assessed as protection against maximal electroshock-induced seizures after 4 hrs; assay type: functional; details: read-out: MED; in short: as §1
[9] = test system: Mus musculus; experiment: Anticonvulsant activity in ip dosed Swiss albino CF1 mouse assessed as protection against maximal electroshock-induced seizures after 0.5 hrs; assay type: functional; details: read-out: MED; in short: as §1
[10] = test system: Mus musculus; experiment: Neurotoxicity in Swiss albino CF1 mouse assessed as minimal motor deficit at 30 to 300 mg/kg, ip after 0.5 hrs by rotarod test; assay type: toxicity, organism-based; set-up: dose 30-300 mg/kg, route intraperitoneal; details: in vivo; in short: as §3
[11] = test system: Mus musculus; experiment: Anticonvulsant activity in Swiss albino CF1 mouse assessed as protection against maximal electroshock-induced seizures at 30 to 300 mg/kg, ip after 4 hrs postdose; assay type: functional, organism-based; in short: as §1
[12] = test system: Mus musculus; experiment: Neurotoxicity in Swiss albino CF1 mouse assessed as minimal motor deficit at 30 to 300 mg/kg, ip after 4 hrs by rotarod test; assay type: toxicity, organism-based; set-up: dose 30-300 mg/kg, route intraperitoneal; details: in vivo; in short: as §3
[13] = test system: Mus musculus; experiment: Anticonvulsant activity in ip dosed Swiss albino CF1 mouse assessed as protection against subcutaneous pentylenetetrazole-induced seizures after 4 hrs; assay type: functional; details: Swiss albino CF1, 4 h, read-out: MED; in short: as §1
[14] = test system: Mus musculus; experiment: Anticonvulsant activity in ip dosed Swiss albino CF1 mouse assessed as protection against subcutaneous pentylenetetrazole-induced seizures after 0.5 hrs; assay type: functional; details: Swiss albino CF1, 0.5 h, read-out: MED; in short: as §1
[15] = test system: Mus musculus; experiment: Anticonvulsant activity in Swiss albino CF1 mouse assessed as protection against maximal electroshock-induced seizures at 30 to 300 mg/kg, ip after 0.5 hrs postdose; assay type: functional, organism-based; in short: as §1

logP at 24 h [3]	Structure (SMILES)	Activity [1]	Activity [2]	Activity [4] [%]	Activity [5] [%]	MTC [6] [mg/kg]	MTC [7] [mg/kg]	minimal effective dose [8] [mg/kg]	minimal effective dose [9] [mg/kg]	Activity [10]	Activity [11]	Activity [12]	minimal effective dose [13] [mg/kg]	minimal effective dose [14] [mg/kg]	Activity [15]
1.97	COc1ccc(C2SCC(=O)N2NC(=O)CN2C(=O)c3ccccc3C2=O)cc1 (centres undefined)	inactive	inactive	14.93	3.25	300	300	100	100	–	–	–	–	–	–
–	O=C1NC(=O)C(c2ccccc2)(c2ccccc2)N1 [PHENYTOIN]	–	–	18.57	33.9	100	100	30	30	–	–	–	–	–	–
2.4	O=C(CN1C(=O)c2ccccc2C1=O)NN1C(=O)CSC1c1ccc(O)cc1 (centres undefined)	inactive	inactive	43.34	68.37	300	300	100	30	–	–	–	–	–	–
1.13	O=C(CN1C(=O)c2ccccc2C1=O)NN1C(=O)CSC1c1ccco1 (centres undefined)	inactive	inactive	11.64	5.14	–	–	–	100	Non-toxic	inactive	Non-toxic	–	–	–
2.97	Cc1ccc(C2SCC(=O)N2NC(=O)CN2C(=O)c3ccccc3C2=O)cc1 (centres undefined)	–	–	68.16	25.94	–	–	30	30	Non-toxic	–	Non-toxic	300	100	–
–	CCCC(CCC)C(=O)[O-].[Na+] [VALPROATE SODIUM]	inactive	–	–	–	–	–	–	–	Non-toxic	–	Non-toxic	–	300	–
2.78	COc1ccc(C2SCC(=O)N2NC(=O)CN2C(=O)c3ccccc3C2=O)cc1OC (centres undefined)	–	–	27.95	20.25	–	–	300	300	Non-toxic	–	Non-toxic	300	100	–
1.25	O=C(CN1C(=O)c2ccccc2C1=O)NN1C(=O)CSC1c1cccnc1 (centres undefined)	inactive	inactive	24.01	18.03	–	–	300	100	Non-toxic	–	Non-toxic	–	–	–
1.31	COc1cc(C2SCC(=O)N2NC(=O)CN2C(=O)c3ccccc3C2=O)ccc1O (centres undefined)	–	–	7.31	38.13	–	–	100	30	Non-toxic	–	Non-toxic	300	300	–
2.15	O=C(CN1C(=O)c2ccccc2C1=O)NN1C(=O)CSC1c1cccs1 (centres undefined)	inactive	inactive	71.73	63.04	100	–	100	–	Non-toxic	–	–	–	–	inactive
3.21	O=C(CN1C(=O)c2ccccc2C1=O)NN1C(=O)CSC1c1ccc(Cl)cc1 (centres undefined)	inactive	–	16.13	50.83	–	300	300	300	–	–	Non-toxic	–	300	–
3.79	O=C(CN1C(=O)c2ccccc2C1=O)NN1C(=O)CSC1c1c(F)cccc1Cl (centres undefined)	–	–	30.18	12.01	–	–	100	100	Non-toxic	–	Non-toxic	300	300	–
2.54	O=C(CN1C(=O)c2ccccc2C1=O)NN1C(=O)CSC1c1ccc(Cl)cc1Cl (centres undefined)	–	–	25.55	63.73	–	300	30	–	–	–	Non-toxic	100	100	inactive
3.65	O=C(CN1C(=O)c2ccccc2C1=O)NN1C(=O)CSC1/C=C/c1ccccc1 (centres undefined)	inactive	–	66.5	5.66	–	–	300	300	Non-toxic	–	Non-toxic	–	300	–
2.84	CN(C)c1ccc(C2SCC(=O)N2NC(=O)CN2C(=O)c3ccccc3C2=O)cc1 (centres undefined)	–	–	44.08	9.78	–	–	300	300	Non-toxic	–	Non-toxic	300	300	–
1.46	O=C(CN1C(=O)c2ccccc2C1=O)NN1C(=O)CSC1c1ccccc1O (centres undefined)	inactive	inactive	36.91	32.63	100	100	100	100	–	–	–	–	–	–
2.23	O=C(CN1C(=O)c2ccccc2C1=O)NN1C(=O)CSC1c1ccccc1 (centres undefined)	–	–	64.26	50	30	30	100	100	–	–	–	300	100	–
1.59	O=C(CN1C(=O)c2ccccc2C1=O)NN1C(=O)CSC1c1c[nH]c2ccccc12 (centres undefined)	inactive	–	25.84	9.95	–	–	300	300	Non-toxic	–	Non-toxic	–	300	–
